Active and inactive are the calls of the source.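 How the source made its calls, unless noted: active means viability at or under a set limit in both replicates, limit being median viability minus 3 SD (cut at about 48% in these data, passing the limit was not always enough); inconclusive means at or under the limit in just one replicate; inactive means at or above the limit in both replicates.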
How the values were obtained:
[1] = reduced viability of SK-BR-3 breast cancer cells – cell-based, 24 h, human, pilot screen (AID 572;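 active means viability at or below 10% of carrier control in both of two separate runs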;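 further: compound exposure lasted between 18 and 24 h rather than exactly 24 h; 100% = carrier-treated control wells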); settings: SK-BR-3 viability, CellTiter-Glo luminescence, at 10 µM, stronger effect = lower value
[2] = HUVEC growth inhibition – cell-based, human, primary screen (AID 575;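 active means viability at or below 30% in both replicate assays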;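 further: 100% = median of untreated cell wells with 0.1% DMSO on each plate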); settings: HUVEC proliferation, CellTiter-Glo luminescence, 72 h; at 10 µM; stronger effect = lower value
Procedure, shortened: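 system = HUVEC primary cells | amount = 1250 cells/well | buffer or medium = supplemented EBM, 2% fetal bovine serum | dosing = single-point 10 µM, DMSO 0.1% final | times = 72 h compound incubation | detection = CTG luminescence | read-out = % viability relative to median vehicle-well signal on each plate | control set = vehicle and MePR control wells | format = collagen-coated 384-well format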

[3] = H69AR cell proliferation blockers – human, duplicate replicates, primary screen (AID 580); settings: H69AR lung tumor cells viability, ATP luminescence, 72 h; at 10 µM; stronger effect = lower value;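 further: 100% = mean luminescence of untreated wells and 0% = no signal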
[4] = MRP1 drug-resistance reversers in H69AR cells – cell-based, doxorubicin co-treatment, pilot screen (AID 601;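 active means viability loss from added drug above about 55%, and viability with drug at most 40%, in both replicates, limit read from the data, passing the limit was not always enough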); settings: CellTiter-Glo, 72 h, at 10 µM; for differential viability (reversal): stronger effect = higher value
[5] = yeast transport mutant growth inhibition pilot in 384-well plates, post-Golgi transport modulator project (AID 636; in the data active means inhibition above about 31%); settings: absorbance 615 nm, about 18 h, stronger effect = higher value
[6] = growth suppression of yeast trafficking mutant, preliminary HTS, modulators of trafficking downstream of Golgi apparatus project, 1536-format plate, OD 615 nm (AID 637; in the data active means inhibition above about 30%); settings: yeast transport mutant growth, absorbance 615 nm, 18 h; stronger effect = higher value
[7] = H69AR cells + 2 uM doxorubicin, measured here: viability with 2 uM doxorubicin, stronger effect = lower value
[8] = H69AR cells, compound alone cytotoxicity

Row | Compound | viability [1] | viability [2] | viability [3] | differential viability (reversal) ([4]; H69AR cells + 2 uM doxorubicin) | viability [4, 7] [%] | viability [4, 8] [%] | inhibition [5] | inhibition [6]
1 | CC(=O)[C@H]1[C@H](C#N)C[C@H]2[C@@H]3CC=C4C[C@@H](O)CC[C@]4(C)[C@H]3CC[C@@]21C | 136% (inactive) | 103% (inactive) | 87% (inactive) | 1.78% (inactive) | 85.2 | 87 | -2.73% (inactive) | 7.33% (inactive)
2 | Cc1nc(Sc2cccn2C)c(C(F)(F)F)c(=O)[nH]1 | 105% (inactive) | 102% (inactive) | 96.3% (inactive) | 13.2% (inactive) | 83.1 | 96.3 | -6.58% (inactive) | 2% (inactive)
3 | Nc1nc2ccc(OC(F)(F)F)cc2s1 | 88% (inactive) | 76.5% (inactive) | 71.9% (inactive) | -19.7% (inactive) | 91.6 | 71.9 | -0.13% (inactive) | 0.33% (inactive)
4 | CCOc1ccc(-c2cn(S(=O)(=O)c3cccc4nsnc34)nc2N)cc1 | 117% (inactive) | 94.8% (inactive) | 84.8% (inactive) | 3.21% (inactive) | 81.6 | 84.8 | 34.9% (active) | 31% (active)
5 | Cc1cnc(NC(=O)CSc2nnc(-c3ccccc3)n2Cc2ccccc2)s1 | 99% (inactive) | 82.5% (inactive) | 90.2% (inactive) | 4.35% (inactive) | 85.8 | 90.2 | 0.55% (inactive) | 13.3% (inactive)
6 | Cc1cn2c(-c3ccncc3)nnc2s1 | 144% (inactive) | 87.4% (inactive) | 99.8% (inactive) | 7.13% (inactive) | 92.7 | 99.8 | -1.23% (inactive) | 3.55% (inactive)
7 | Cc1ccccc1-n1c(SCc2c(C)noc2C)nnc1-c1ccncc1 | 92% (inactive) | 87.5% (inactive) | 87.4% (inactive) | 8.34% (inactive) | 79.1 | 87.4 | -3.78% (inactive) | -2% (inactive)
8 | COc1cc2c(=O)nc3n(c2cc1OC)C(c1ccccc1)N=C(N)N3 (configuration not stated) | 69% (inactive) | 109% (inactive) | 97.1% (inactive) | -2.35% (inactive) | 99.4 | 97.1 | -2.84% (inactive) | 20.2% (inactive)
9 | CCCN(CCC)C(=O)CC(c1ccc(F)cc1)c1ccco1 (configuration not stated) | 71% (inactive) | 80.7% (inactive) | 80.8% (inactive) | -6.06% (inactive) | 86.8 | 80.8 | -5.48% (inactive) | -0.91% (inactive)
10 | CCc1nc(SCC(=O)NCc2ccco2)c2c3c(sc2n1)CCCC3 | 97% (inactive) | 78.8% (inactive) | 67.8% (inactive) | -9.31% (inactive) | 77.1 | 67.8 | -3.12% (inactive) | -3.44% (inactive)
11 | Cc1cc(S(=O)(=O)N2CCN(c3ccccc3C)CC2)ccc1F | 89% (inactive) | 90.1% (inactive) | 79.5% (inactive) | -0.315% (inactive) | 79.8 | 79.5 | -0.78% (inactive) | 4.59% (inactive)
12 | CC(=O)c1cccc(NC(=O)NCc2ccco2)c1 | 93% (inactive) | 93.9% (inactive) | 85.7% (inactive) | -0.48% (inactive) | 86.2 | 85.7 | -4.79% (inactive) | 2.36% (inactive)
13 | COc1ccc(CNc2oc(-c3cccc4ccccc34)nc2C#N)cc1 | 85% (inactive) | 95.5% (inactive) | 96.9% (inactive) | -4.35% (inactive) | 101 | 96.9 | -4.93% (inactive) | -0.18% (inactive)
14 | NC(N)=NC(N)=NCCc1ccccc1 | 103% (inactive) | 104% (inactive) | 99.4% (inactive) | -0.22% (inactive) | 99.6 | 99.4 | 0.65% (inactive) | -0.67% (inactive)

Source: PubChem BioAssay
